Results gathered from unrelated publications.
Compare with care: the assays were run in different laboratories.
Target: Cholinesterase (BCHE, Homo sapiens, UniProt P06276)
Read-out: enzyme activity
Action: inhibitor

| Compound | assay | system | setting | IC50 |
| --- | --- | --- | --- | --- |
| Cc1ccccc1OP(=O)(Oc1ccccc1C)Oc1ccccc1C | – | – | – | ~330 nM |
| Cc1cc(O)nc(O)n1 | Ellman | – | – | 368 nM |
| CC(C)(C)c1cccc(OP(=O)(Oc2cccc(C(C)(C)C)c2)Oc2cccc(C(C)(C)C)c2)c1 | – | liver microsomes | – | > 20 µg/mL |
| C#CCNc1nc(NCCCC2CCN(Cc3ccccc3)CC2)c(C#N)cc1C#N | Ellman | – | – | 1920 nM |
| C=CCn1c2cc(OC(=O)CCCCN3CCN(Cc4ccc(C(F)(F)F)cc4)CC3)ccc2c2ccnc(C)c21 | Ellman | – | – | 204 nM |
| CC(C)c1ccccc1OP(=O)(Oc1ccccc1C(C)C)Oc1ccccc1C(C)C | – | liver microsomes | – | > 20 µg/mL |
| CC(=O)n1ccc(=O)[nH]c1=O | Ellman | – | – | 270 nM |
| C[C@@H]1CCCN1CCCCOc1ccc2occc(=O)c2c1 | Ellman | – | pH 7.4 | 48500 nM |
| C[N+](C)(C)CCCCCCCCCC[N+](C)(C)C | – | – | – | 17400 nM |
| C=CCn1c2cc(OC(=O)CCCN3CCN(Cc4ccccc4)CC3)ccc2c2ccnc(C)c21 | Ellman | – | – | 163 nM |
| Cn1ccc(=O)n(C)c1=O | Ellman | – | – | 544 nM |
| C=CCn1c2cc(OC(=O)CCCCN3CCN(Cc4cccc(Cl)c4)CC3)ccc2c2ccnc(C)c21 | Ellman | – | – | 568 nM |
| CS(=O)(=O)n1cc(Br)c(=O)[nH]c1=O | Ellman | – | – | 195 nM |
